The record followed here is PubChem BioAssay AID623961 (The Scripps Research Institute Molecular Screening Center, 2012).

Calls of active or inactive are those of the source.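 How the source made its calls: active means mean cell viability below 80%; inactive means the rest.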

This assay deals with Huh-7.5 Rluc-replicon viability, CellTiter-Glo ATP, 72 h. Kind of assay: cytotoxicity in HCV replicon hepatoma cells, late-stage follow-up, cytotoxicity control for HCV NS3 helicase inhibitor project, cell-based, luminescence (AID 623961). The conditions noted are these: at 10 µM; hits give low values. The procedure, abridged: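 test system = Huh-7.5 human hepatoma cells harboring HCV Renilla luciferase replicon | compound dosing = 10 µM single concentration, 0.5% DMSO | schedule = cell attachment 4-5 h, compound exposure 72 h at 37 °C, 5% CO2 | measured by = ATP luminescence after 30 min lysis at 23 °C | read-out = average percent cell viability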
For orientation: A replicon is a self-replicating genome or part of one, used to study replication in cells.
Regarding `Cc1ccc2nc(-c3ccc4nc(-c5ccc(NC(=O)c6ccccc6)cc5)sc4c3)sc2c1S(=O)(=O)O`, the viability is 88% (inactive).

Regarding `CN1CCN(Cc2cc(CN3CCN(C)CC3)c(O)c(=O)c(CN3CCN(C)CC3)c2)CC1`, the viability is 69%. In the case of `Cc1ccc2nc(-c3ccc4nc(-c5ccc(NCc6ccccc6)cc5)sc4c3)sc2c1S(=O)(=O)O` it was 109% (inactive). To `Cc1ccc2nc(-c3ccc4nc(-c5ccc(NC(=O)c6cccc(Cl)c6)cc5)sc4c3)sc2c1S(=O)(=O)O` belongs 112% (inactive); to `NS(=O)(=O)c1ccc2nc(NC(=O)c3ccc4ncsc4c3)sc2c1`, 94% (inactive).

With `O=C(Nc1ccc(-c2nc3ccccc3[nH]2)cc1)c1ccc2ncsc2c1`, the viability was 96% (inactive). In the case of `CCN(CC)c1ccc(-c2nc3ccc(C)c(S(=O)(=O)O)c3s2)cc1` it was 99% (inactive); in that of `Cc1ccc2nc(-c3ccc(NC(=S)Nc4ccccc4Br)cc3)sc2c1`, 39%. To `CCOc1ccc2nc(NC(=O)c3ccc4ncsc4c3)sc2c1` belongs 3%; to `Cc1ccc2nc(-c3ccc4nc(-c5ccc(NC(=O)Nc6ccccc6)cc5)sc4c3)sc2c1S(=O)(=O)O`, 108% (inactive). Turning to `Cc1ccc2nc(-c3ccc4nc(-c5ccc(NC(=O)c6cccc7ccccc67)cc5)sc4c3)sc2c1S(=O)(=O)O`, the viability was 103% (inactive). To `Cc1ccc2nc(-c3ccc4nc(-c5ccc(NC(=O)c6cc(C(F)(F)F)cc(C(F)(F)F)c6)cc5)sc4c3)sc2c1S(=O)(=O)O` belongs 122% (inactive); to `Cc1ccc2nc(-c3ccc(N)cc3)sc2c1S(=O)(=O)O`, 104% (inactive); to `Cc1ccc2nc(-c3ccc4nc(-c5ccc(NC(=O)c6cccnc6)cc5)sc4c3)sc2c1S(=O)(=O)O`, 113% (inactive).

The term viability denotes a read-out of living cells in per cent, often relative to untreated cells.
